The test system of test [1] is Staphylococcus aureus. Put plainly: Antibacterial activity against Staphylococcus aureus ATCC 25923. Type of test: functional, organism-based. The method, boiled down: (§1)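 Agar plate diffusion: 5.5 mm susceptibility disks loaded with 5 µg pure compound (1 mg for crude extracts) placed on agar plates seeded with the test organism (B. subtilis 168, S. aureus ATCC 25923, E. coli ATCC 25922 or C. albicans); inhibition zones read after 24 h incubation at 37 °C.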

For test [2], the system named is Escherichia coli. Put plainly: Antibacterial activity against Escherichia coli ATCC 25922. Type of test: functional, organism-based. The method, boiled down: as §1
Test [3] relates to Bacillus subtilis. Kind of test: Antibacterial activity against Bacillus subtilis 168. The format is functional, organism-based. The note with it: subsp. subtilis str. 168. The method, boiled down: as §1
The subject of another test is Candida albicans. Put plainly: Antifungal activity against Candida albicans at 5 ug after 24 hrs by agar plate diffusion assay. Type of test: functional, organism-based. The method, boiled down: as §1
For test [4], the system named is Bacillus subtilis. Kind of test: Antibacterial activity against Bacillus subtilis 168 at 5 ug after 24 hrs by agar plate diffusion assay. As to conditions: subsp. subtilis str. 168, 24 h, read-out: IZ. The format is functional. The method, boiled down: as §1
Test [5] has as its system Staphylococcus aureus. Kind of test: Antibacterial activity against Staphylococcus aureus ATCC 25923 at 5 ug after 24 hrs by agar plate diffusion assay. Type of test: functional. As to conditions: ATCC 25923, 24 h, read-out: IZ. The method, boiled down:
as §1

Test [6] has as its system Escherichia coli. Kind of test: Antibacterial activity against Escherichia coli ATCC 25922 at 5 ug after 24 hrs by agar plate diffusion assay. Type of test: functional, organism-based. The method, boiled down:
as §1

SMILES strings stand for the structures. Calls of active or inactive are those of the source. No cut-off for these calls is given here.

Regarding `CC1CCCCCC(O)C(=O)C(SC2CC(=O)OC(C)CCCCCC(O)C2=O)CC(=O)O1` (centres undefined), the result in the test on Staphylococcus aureus [1], in the test with Escherichia coli [2] and in the test with Bacillus subtilis [3] was inactive.

Take `COC(=O)C(O)CSC1CC(=O)OC(C)CCCCCC(O)C1=O` (centres undefined): the outcome in the test with Staphylococcus aureus [1], in the test with Escherichia coli [2] and with Bacillus subtilis [3] was inactive.

Turning to `CC(=O)OCc1ccc(C(=O)O)o1` [ACETYL SUMIKI'S ACID], the “inhibition zone (IZ)” value with Candida albicans and in the test with Escherichia coli [6] was “inactive” throughout. In addition, the zone of inhibition at 5 µg/disc with Bacillus subtilis [4] and with Staphylococcus aureus [5] was 7 mm in each case.

On to `O=C(O)c1ccc(CO)o1` [SUMIKI'S ACID], for which the “inhibition zone (IZ)” value in the test with Candida albicans and in the test on Escherichia coli [6] was “inactive” in each case. For the same compound, the zone of inhibition at 5 µg/disc in the test with Bacillus subtilis [4] and with Staphylococcus aureus [5] was 7 mm throughout.

The values above are taken from ChEMBL document CHEMBL1150820, “New macrolides and furan carboxylic acid derivative from the sponge-derived fungus Cladosporium herbarum” (2001).
